Screening results (PubChem)
Most compounds without a hit are left out; they make up all but 2% or so of the library.
MBD2 inh – blocks human MBD2 binding to methylated DNA | Q9UBB5 | hit rate 0.31% among 370,000 | inhibition, % at 4.4 µM | TR-FRET, MBD2 binding to methylated oligonucleotide; in the data active means inhibition above about 13%
UHRF1 MBD2 ctr – UHRF1 methyl-DNA binding inhibition; Q96T88; UHRF1 binding to methylated oligo, TR-FRET; inhibition, % at 4.4 µM; hit rate 0.75% among 370,000; AID 687016; in the data active means inhibition above about 21%;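 further: UHRF1 SRA domain binding a hemimethylated CpG hairpin DNA probe; 0% = median of test compound wells and 100% = reference inhibitor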
TCR CD3 inh – inhibitors of human TCR-CD3 interaction; inhibition, % at 9.4 µM; hit rate 0.37% among 360,000; TAMRA-labeled TCR probe fluorescence, biochemical; in the data active means inhibition above about 19%;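 further: recombinant mutant TCR 2C K166C tagged with TAMRA read by polarization; 0% = receptor in buffer alone and 100% = receptor with positive control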
ARFGAP1 inhibitor – rat ARFGAP1 inhibition | Q62848 | Arfgap1-stimulated ARF1 GTP hydrolysis, GDP FP detection | inhibition, % at 16.5 µM | hit rate 0.26% among 360,000;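 active means inhibition above a per-plate limit, mean inhibition of low control wells plus 3 SD, cut at about 25% in these data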;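 further: 0% = DMSO wells with enzyme and 100% = wells lacking Arfgap1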
Target sequence (Q62848 1-136 limits assumed): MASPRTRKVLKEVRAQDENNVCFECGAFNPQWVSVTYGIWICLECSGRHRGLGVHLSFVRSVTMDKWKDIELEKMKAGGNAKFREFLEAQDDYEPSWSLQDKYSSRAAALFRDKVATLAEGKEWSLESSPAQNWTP
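system = rat Arfgap1 catalytic domain, aa 1-136 | technique = FP, GDP Alexa 633 tracer displaced from anti-GDP antibody, 620/688 nm | compound = one concentration, 16.5 µM, DMSO 1.26% | medium = HEPES-based buffer, pH 7.5 | timing = compound-enzyme preincubation 20 min, reaction 120 min, detection 60 min, 25 °C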
ASAP1 inh – ASAP1 ArfGAP inhibition; ASAP1-stimulated ARF1 GTP hydrolysis, GDP FP detection; inhibition, % at 16.5 µM; hit rate 0.19% among 360,000; AID 624377; in the data active means inhibition above about 25%;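 further: 0% = vehicle with enzyme and substrate and 100% = no enzyme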
Target sequence (Q9ULH1 325-724 limits assumed): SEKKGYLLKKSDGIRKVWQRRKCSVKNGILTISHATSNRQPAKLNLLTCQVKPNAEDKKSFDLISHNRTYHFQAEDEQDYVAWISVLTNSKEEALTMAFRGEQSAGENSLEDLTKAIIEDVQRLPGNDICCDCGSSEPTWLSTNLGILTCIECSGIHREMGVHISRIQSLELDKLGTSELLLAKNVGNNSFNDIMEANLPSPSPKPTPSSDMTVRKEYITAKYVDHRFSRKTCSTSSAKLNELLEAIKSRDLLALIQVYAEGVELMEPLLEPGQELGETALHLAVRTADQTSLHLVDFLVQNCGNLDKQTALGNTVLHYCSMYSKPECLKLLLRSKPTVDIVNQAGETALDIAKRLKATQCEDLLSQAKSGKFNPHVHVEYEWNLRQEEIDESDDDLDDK
LEDGF integ inh – blocks HIV-1 LEDGF/p75-dependent DNA integration; TR-FRET IN-LEDGF/p75 DNA integration, Eu/Cy5; inhibition, % at 3.7 µM; hit rate 0.64% among 370,000; AID 743269;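 active means inhibition above the screen-wide mean plus 3 SD, cut at about 13% in these data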;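 further: signal is the Cy5 over europium emission ratio at 671 and 618 nm; 0% = plate median of compound wells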
An asterisk follows results filed as active; . = no result shown.

SMILES | MBD2 inh | UHRF1 MBD2 ctr | TCR CD3 inh | ARFGAP1 inhibitor | ASAP1 inh | LEDGF integ inh
COc1ccccc1NC(=S)OCCN1CCCC12CCC(c1ccccc1)CC2 (configuration not stated) | 7.5 | 2.2 | . | . | . | 1.7
CC(=O)c1ccc(-n2c(-c3cc(-c4ccco4)[nH]n3)n[nH]c2=S)cc1 | -3.3 | -0.4 | 10.4 | -5.3 | -0.1 | 3.9
C[C@@H]1O[C@@H](OC[C@@H]2O[C@H](Oc3c(-c4ccc(O)cc4)oc4cc(O)cc(O)c4c3=O)[C@@H](O)[C@H](O)[C@H]2O)[C@H](O)[C@H](O)[C@H]1O | -3.7 | -4.1 | 2.0 | 0.2 | -13.2 | -4.4
O=C(Nc1ccc(-c2nc3ccccc3c(=O)o2)cc1)c1ccco1 | 6.6 | 21.4* | 10.5 | 9.2 | 7.2 | -0.9
COc1cc2c(cc1OC)CN(c1nc(CN3CCCCC3)nc3sc4c(c13)CCCC4)CC2 | 0.9 | 2.3 | 5.1 | 2.6 | -4.6 | 1.3
O=C(CCNc1n[nH]c(=O)[nH]c1=O)N1CCCCC1 | 0.6 | 2.5 | -2.0 | -3.8 | 2.6 | 1.7
CCCn1ncc(CN2CCC(N3CCC(C(=O)N4CCOCC4)CC3)CC2)c1C | -2.2 | 4.1 | -1.6 | 8.6 | 10.1 | -4.0
Cc1c(NC(=O)C(C)NCC2CCCO2)c(=O)n(-c2ccccc2)n1C (configuration not stated) | -2.5 | 37.9* | 7.8 | -0.5 | 18.1 | -0.3
CCCn1c(N)c(N(CCOC)C(=O)c2ccc(N(C)S(=O)(=O)c3ccc(C)cc3)cc2)c(=O)[nH]c1=O | -3.4 | 96.3* | 1.3 | 1.0 | 4.9 | -0.4
COc1cc(/C=N/NC(=O)c2cc(C)oc2C)ccc1OCc1ccccc1 | -1.7 | -2.2 | -5.1 | 13.1 | 3.1 | 84.0*
Cc1ccc([N+](=O)[O-])cc1S(=O)(=O)Nc1ccc(C(=O)N2CCN(C(=O)c3ccco3)CC2)cc1 | 0.6 | 1.9 | 0.3 | 4.1 | -7.9 | 0.7
COc1ccc(C(=O)NCc2ccc3c(c2)CCO3)cc1 | 2.5 | 3.7 | -1.8 | 11.7 | 7.9 | -2.5
Oc1ccc2ccccc2c1C=NC12CN3CCN(CN(C3)C1)C2 | -5.0 | -2.1 | -0.9 | 0.2 | -3.8 | 23.5*
C#CCN(C[C@@H]1[C@@H](OC(=O)NCc2ccc(OC)c(OC)c2)[C@@H](OC(=O)NCc2ccc(OC)c(OC)c2)CN(C(=O)OC(C)C)N1C(=O)OC(C)C)S(=O)(=O)c1ccc(C)cc1 | -1.1 | -3.8 | 7.7 | -4.3 | 3.8 | 52.0*
CCn1cc(C(=O)Nc2ncccc2O)c(=O)c2cc(F)c(N3CCN(C(=O)c4ccco4)CC3)cc21 | -1.6 | -5.5 | 19.5* | 4.2 | 4.9 | 1.7
Cc1ccc2c(c1)N(CCC(=O)NC1CCCCC1)C(=O)CO2 | 1.4 | 21.7* | 3.5 | 0.9 | -3.6 | 1.3
CCOc1ccc(OCCCC(=O)N2CCN(S(=O)(=O)c3ccc(Cl)cc3)CC2)cc1 | 8.1 | 0.5 | -2.2 | -4.5 | -2.9 | 31.5*
COc1ccc(C=NOCC(=O)OCC(=O)Nc2ccc(OC)cc2)cc1 | -1.7 | 28.7* | -3.2 | -8.5 | -5.2 | -2.7
CC(=O)Nc1cccc(-c2cn3ccccc3n2)c1 | 6.3 | 0.0 | -7.2 | -7.1 | 13.3 | -2.1
CC1CCN(S(=O)(=O)c2cccc(C(=O)NNC(=O)c3ccco3)c2)CC1 | 5.4 | 29.6* | 0.6 | -2.1 | -10.5 | 0.5
O=C(O)CC1c2ccccc2CCN1S(=O)(=O)c1cccs1 (configuration not stated) | 7.7 | 23.8* | -2.5 | 11.4 | 5.0 | -3.8
CCOc1ccc(CC(=O)N2N=C(C)CC2(O)C(F)(F)F)cc1 (configuration not stated) | 3.0 | 28.9* | 6.2 | 7.0 | 4.8 | -1.9
CC(C)CN1CCN(Cc2cn(C)c3ccccc23)CC1CCO (configuration not stated) | 0.4 | 25.7* | -12.0 | -2.0 | -11.1 | -0.7
CCCn1c(NC(=O)c2ccccc2)nc(Cc2ccccc2)c1-c1ccc(OC)cc1 | 4.7 | -0.2 | . | . | . | 12.6
CC(C)=CCOc1ccc2c(C)c(CCC(=O)N3C[C@H]4C[C@@H](C3)c3cccc(=O)n3C4)c(=O)oc2c1C | -6.2 | -3.8 | 12.4 | -8.4 | 5.9 | -1.1
SMILES | MBD2 inh | UHRF1 MBD2 ctr | TCR CD3 inh | ARFGAP1 inhibitor | ASAP1 inh | LEDGF integ inh
Cc1cccc(OCC(=O)N(Cc2ccccc2)c2c(N)n(Cc3ccccc3)c(=O)[nH]c2=O)c1 | 1.9 | 0.9 | -5.3 | 8.3 | 2.1 | -3.7
CCOC(=O)C1CCCN(c2c(C(=O)c3ccccc3)cnc3ccccc23)C1 (configuration not stated) | 3.8 | 38.0* | -3.9 | -11.4 | -0.8 | 2.3
CN(CCc1ccccc1)C(=O)c1ccc(NC(=O)Cc2ccc(NC(=O)C3CCCN(C(=O)CCc4ccccc4)C3)cc2)cc1 (configuration not stated) | -6.1 | 37.4* | 12.2 | 2.4 | 1.7 | -2.4
CCOC(=O)c1c(NC(=O)c2ccc(S(=O)(=O)N3CCOCC3)cc2)sc2c1CCN(C)C2 | 14.6* | 17.2 | -2.6 | 1.2 | 3.1 | 0.1
CC1CCCC(NC(=O)CSc2nncs2)C1C (configuration not stated) | 0.2 | 7.4 | 6.6 | -5.6 | -14.0 | -4.1
O=C(CN1C(=O)NC2(CCCCC2)C1=O)N1CCN(S(=O)(=O)c2ccc(F)c(F)c2F)CC1 | -7.2 | 0.7 | -8.9 | 13.6 | -4.6 | -1.4
O=C(COc1ccccc1Cl)N1CCN(c2ccccn2)CC1 | 0.3 | -2.0 | 9.8 | -8.1 | 6.3 | 4.8
Cc1oc(CC(C)C)cc1C(N)=O | 5.3 | 26.3* | 9.9 | 9.6 | -12.6 | 4.4
COC(=O)[C@]12CCCCC=C1N(Cc1ccc(Cl)cc1Cl)C(=O)[C@H](CC(=O)N1CCN(C(=O)c3ccco3)CC1)C2 | 0.0 | 2.0 | -4.1 | -9.8 | 12.1 | -2.8
COc1ccc(NC(=O)Nc2ccccc2OC)cc1 | -2.7 | -11.7 | 1.9 | 0.8 | -6.6 | -1.7
Cc1nc(SCC(=O)Nc2c(C)n(C)n(-c3ccccc3)c2=O)[nH]c(=O)c1Cc1ccccc1 | 1.5 | 1.1 | -5.4 | -2.7 | -12.6 | 3.2
Cc1ccc(S(=O)(=O)Cc2ccc(C(=O)O)o2)cc1 | 4.8 | 21.7* | 8.0 | -0.9 | -5.3 | 7.9
CCN(c1ccccc1)S(=O)(=O)c1cccc(C(=O)NCC(c2ccc(F)cc2)N2CCOCC2)c1 (configuration not stated) | -1.4 | 42.8* | -7.0 | -3.5 | 9.3 | -1.8
CN(CC(=O)NCc1ccccn1)S(=O)(=O)c1ccc2ccccc2c1 | 3.9 | 8.8 | 1.2 | 4.0 | -1.9 | -0.9
COC(=O)c1ccc2nc(-c3ccc(C)cc3)c(Cc3ccsc3)n2c1 | -2.2 | 20.2 | 5.4 | 3.2 | -11.9 | 3.6
O=c1cc(-c2ccc(O)c(O)c2)oc2cc(O)c([C@@H]3O[C@H](CO)[C@@H](O)[C@H](O)[C@H]3O)c(O)c12 | -3.7 | -3.6 | -2.8 | 13.4 | -11.7 | 57.1*
Cc1nn(C)c(Cl)c1NC(=O)OCc1ccc(Cl)cc1Cl | 1.4 | 53.1* | 4.2 | -6.3 | 0.1 | 4.7
CC(C)C[C@H]1COc2cccc(F)c2S(=O)(=O)N1Cc1cn(Cc2ccc(Cl)cc2)nn1 | -1.2 | -1.6 | . | . | . | -4.4
Cc1cc(NC(=O)CSc2nc(-c3ccccc3Cl)nc3c2c(=O)n(C)c(=O)n3C)no1 | 7.3 | 23.4* | -7.5 | -5.6 | -0.1 | 2.2
CCCC(=O)c1ccc(OCc2cn(CC(=O)c3ccc(O)cc3)nn2)cc1 | 4.8 | 23.1* | -0.2 | -7.0 | 5.7 | 4.4
